PGC1a acetyl inh: inhibitors of PGC1a acetylation signal, primary screen, cell-based, U2OS, AlphaScreen, inhibitor mode | AlphaScreen anti-acetyl-lysine; with virally co-expressed GCN5 acetyltransferase | inhibition, % at 15.6 µM | hit rate 0.17% among 350,000 | AID 651687, 2012;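 active = every replicate shows inhibition of at least 40%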;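 note: 0% = neutral control wells and 100% = positive control wells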
ARNT-TACC3 inh: disruptors of ARNT/TACC3 protein interaction, primary screen, biochemical, AlphaScreen, single concentration; Transforming acidic coiled-coil-containing protein 3 (Homo sapiens), Q9Y6A5; AlphaScreen His-ARNT PAS-B/GST-TACC3 binding, luminescence; TACC3 fragment carries E629A point mutation; inhibition, % at 9.99 µM; hit rate 0.66% among 390,000;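 active = mean inhibition of replicates at least 50% and at least half of replicates each reaching 50%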;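 note: 0% = complete ARNT plus TACC3 wells and 100% = ARNT alone without TACC3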
F508del corr: F508del CFTR correction, initial screen, CFBE line, single point; hit rate 0.36% among 350,000; CFBE cells, YFP halide quenching; stimulated with forskolin plus potentiator P3; % fluorescence drop versus neutral controls; activity (quench increase), % at 7.58 µM;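 active = mean added fluorescence quench of at least 8% versus neutral control, with both replicates also reaching 8%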;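 note: cells transiently co-express mutant CFTR-F508del with the halide-sensitive YFP; corrector assay measuring rescue of mutant channel to the surface after 24 h compound exposure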
CAL PDZ FP-1: CAL PDZ peptide-binding inhibitors, primary screen, biochemical, fluorescence polarization, Cer-tagged CAL PDZ, HTS; hit rate 0.02% among 330,000; inhibition, % at 20 µM; Golgi-associated PDZ and coiled-coil motif-containing protein (Homo sapiens), Q9HD26; purified CAL PDZ, TMR-peptide fluorescence polarization, 1 h;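 active = highest replicate inhibition of at least 40%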;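 note: plate controls were DMSO neutral control wells for no effect and unlabeled competitor peptide control wells for full effect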
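Test system: purified CerCALP PDZ construct; Compound dosing: one concentration, 20 µM compound; Also added: TMR-labelled reporter peptide T*-PRC34 bound in PDZ groove; Read-out: inhibition from polarization loss; Controls: unlabelled peptide and DMSO controls; Signal: FP readout, S and P plane fluorescence; Incubation: 1 h at RT.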
miR-122 sensor: miR-122 Renilla sensor signal increase in Huh7, primary screen, miR-122 inhibitor project, cell-based, single point, plate reader; Huh7 miR-122 Renilla luciferase sensor, 48 h; neutral wells = 0, positive control = 100; activation (reporter increase), % at 12.5 µM; hit rate 0.3% among 340,000;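 active = mean replicate activation score at least 90 and every replicate individually at or above 90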;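 note: higher luciferase means less miR-122 activity so hits act as miR-122 inhibitors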
CAL PDZ FP-2: untagged CAL PDZ binding inhibitors, primary screen, biochemical, fluorescence polarization, HTS; inhibition, % at 24.9 µM; hit rate 0.92% among 300,000; AID 602252, 2012; Golgi-associated PDZ and coiled-coil motif-containing protein (Homo sapiens), Q9HD26; purified CAL PDZ, TMR-peptide fluorescence polarization, 1 h;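 active = mean inhibition of at least 30% with at least half of replicates also reaching 30%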;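 note: 0% = DMSO neutral control and 100% = excess unlabeled competitor peptide PRC23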
The depositor's hits bear a star; [ ] = dose if it differs, or a comment. This is a sample that favours compounds with a hit; in the whole collection about 1.7% have one here.

What do the screens show for `CCOC(=O)c1ccc(Nc2ncnc3c2cnn3C)cc1`?
PGC1a acetyl inh: -10; ARNT-TACC3 inh: 1; CAL PDZ FP-1: -4; CAL PDZ FP-2: -1

Results for CCOC(=O)c1cnc(-n2nc(C)cc2C)nc1Oc1ccccc1F ?
PGC1a acetyl inh: 10; F508del corr: 1; miR-122 sensor: 3

How did CCc1sc(C(=O)Nc2nc(-c3ccccn3)cs2)cc1C do in these assays?
PGC1a acetyl inh: 7; ARNT-TACC3 inh: 63*; CAL PDZ FP-1: -1; miR-122 sensor: -3; CAL PDZ FP-2: -3

How did COc1ccc(CCNC(=O)C(=O)N/N=C/c2cccs2)cc1OC do in these assays?
ARNT-TACC3 inh: -5; F508del corr: 1; CAL PDZ FP-1: -1; miR-122 sensor: -2; CAL PDZ FP-2: 78*

How did COc1ccc(CNC(=O)C[C@@H]2CC[C@H]3[C@@H](COc4ccc(NC(C)=O)cc4C(=O)N3C)O2)cc1 do in these assays?
PGC1a acetyl inh: -4; ARNT-TACC3 inh: -10; F508del corr: -2; miR-122 sensor: -1[16.7 µM]

What do the screens show for `COCCn1c(C)cc(C2=NNC(=Nc3ccccc3)SC2)c1C`?
PGC1a acetyl inh: 5; ARNT-TACC3 inh: -4; CAL PDZ FP-1: -1; miR-122 sensor: -5; CAL PDZ FP-2: active

Results for CC(C)(C)NC(=O)CCN(/N=C/c1ccncc1)C1=NS(=O)(=O)c2ccccc21 ?
PGC1a acetyl inh: 2; ARNT-TACC3 inh: 63*; F508del corr: 1; CAL PDZ FP-1: -2; miR-122 sensor: -4; CAL PDZ FP-2: -4

Results for O=C(NCC[C@@H]1CC[C@H](NC(=O)c2cccnc2)[C@@H](CO)O1)Nc1ccc(F)cc1 ?
PGC1a acetyl inh: 7; ARNT-TACC3 inh: -1; F508del corr: 0

How did O=C(Nc1ccccc1)/C(=C/c1cccnc1)NC(=O)c1ccccc1 do in these assays?
PGC1a acetyl inh: 11; ARNT-TACC3 inh: 4; F508del corr: 2; CAL PDZ FP-1: -3; miR-122 sensor: 33; CAL PDZ FP-2: 0

How did Cc1ccc(-n2cccn2)c(CN2CCCC(C(=O)c3ccc4c(c3)OCO4)C2)c1 (stereo not given) do in these assays?
PGC1a acetyl inh: -22; ARNT-TACC3 inh: 11; F508del corr: -2; CAL PDZ FP-1: -2; CAL PDZ FP-2: -1

How did CCn1c(CCNC(=O)c2ccc(OC)cc2)nnc1SCC(=O)Nc1ccccc1F do in these assays?
PGC1a acetyl inh: -11; F508del corr: 8; CAL PDZ FP-1: -1; miR-122 sensor: 120*; CAL PDZ FP-2: 8

Results for C[C@@H]1CN([C@@H](C)CO)C(=O)c2cc(-c3ccc(F)cc3)cnc2O[C@@H]1CN(C)CC1CCCCC1 ?
PGC1a acetyl inh: -7; ARNT-TACC3 inh: 0; F508del corr: 1; miR-122 sensor: -6[16.7 µM]

What do the screens show for `COC1(OC)N=C(N)C2(C#N)C(c3ccccc3)NC(C)=CC12C#N` (stereo not given)?
PGC1a acetyl inh: 0; ARNT-TACC3 inh: 57*; miR-122 sensor: -4; CAL PDZ FP-2: 10

Results for CNC(=O)c1cc2cc(OC)ccc2n1CCN(C)C ?
PGC1a acetyl inh: -14; ARNT-TACC3 inh: -2; miR-122 sensor: 0; CAL PDZ FP-2: 47*

Results for C[C@@H]1CN([C@@H](C)CO)C(=O)c2cc(-c3cccnc3)cnc2O[C@H]1CN(C)C(=O)c1ccccc1F ?
PGC1a acetyl inh: -1; ARNT-TACC3 inh: -6; F508del corr: -3; miR-122 sensor: -4[16.7 µM]

How did CCOc1ccc(NC(=O)CN(C)CC(=O)NC2CCCc3ccccc32)cc1OCC (stereo not given) do in these assays?
PGC1a acetyl inh: 0; ARNT-TACC3 inh: 0; CAL PDZ FP-1: 0; miR-122 sensor: 2; CAL PDZ FP-2: 40*

How did c1cn(CCCNC2CCCCCCC2)cn1 do in these assays?
PGC1a acetyl inh: 1; ARNT-TACC3 inh: -3; F508del corr: -1; CAL PDZ FP-1: 1; miR-122 sensor: 2; CAL PDZ FP-2: 0

How did CC(C)(C)NC(=O)CSc1nnc(-c2ccncc2)n1Cc1ccccc1 do in these assays?
PGC1a acetyl inh: 1; ARNT-TACC3 inh: -3; CAL PDZ FP-1: -1; miR-122 sensor: 0; CAL PDZ FP-2: -6

How did COC(=O)c1cc(S(=O)(=O)NCCc2ccc(C)cc2)c[nH]1 do in these assays?
PGC1a acetyl inh: 7; ARNT-TACC3 inh: -7; F508del corr: 2; CAL PDZ FP-1: -1; miR-122 sensor: 0

What do the screens show for `COc1ccc(N(CC(=O)Nc2ccccc2C)S(=O)(=O)c2c(C)[nH]c(=O)[nH]c2=O)cc1`?
PGC1a acetyl inh: 3; ARNT-TACC3 inh: 2; F508del corr: -2; CAL PDZ FP-1: -3; CAL PDZ FP-2: -1

How did Cc1ccc(-c2ccc(S(=O)(=O)NCc3ccco3)cc2)cc1 do in these assays?
PGC1a acetyl inh: 0; ARNT-TACC3 inh: 5; F508del corr: -1; CAL PDZ FP-1: 0; CAL PDZ FP-2: active

What do the screens show for `COc1nc(NCCc2ccc(OC)c(OC)c2)nc(OC)n1`?
PGC1a acetyl inh: 3; ARNT-TACC3 inh: 13; CAL PDZ FP-1: -2; miR-122 sensor: 6; CAL PDZ FP-2: 5

How did Cc1cc([N+](=O)[O-])ccc1NCc1ccc2c(c1)OCCO2 do in these assays?
PGC1a acetyl inh: -4; ARNT-TACC3 inh: 5; F508del corr: 2; CAL PDZ FP-1: 1; miR-122 sensor: -1; CAL PDZ FP-2: -1

How did CC(C)C(C)(C#N)NC(=O)CSc1nnc(-c2ccncc2)n1Cc1ccccc1 (stereo not given) do in these assays?
PGC1a acetyl inh: -2; ARNT-TACC3 inh: -9; CAL PDZ FP-1: -1; miR-122 sensor: 3; CAL PDZ FP-2: 35*

Results for O=C(OCc1ccccc1Cl)c1cccnc1Cl ?
PGC1a acetyl inh: 3; ARNT-TACC3 inh: 22; CAL PDZ FP-1: -2; miR-122 sensor: 1; CAL PDZ FP-2: 0

Results for COc1ccc(-n2nc3c(c2NC(=O)c2ccco2)CS(=O)(=O)C3)cc1 ?
PGC1a acetyl inh: -11; ARNT-TACC3 inh: 0; F508del corr: 0; CAL PDZ FP-1: -1; miR-122 sensor: -3; CAL PDZ FP-2: 76*

How did CN(C)c1ccc(C=c2c3cc(O)ccc3n3c2cc(-c2ccccc2)[n+]3C)cc1 do in these assays?
ARNT-TACC3 inh: 60*; F508del corr: 3; CAL PDZ FP-1: 35; CAL PDZ FP-2: -6

Results for CSC1=NC(C)(C)C=C(/C=C/c2ccc(Cl)cc2Cl)N1 ?
PGC1a acetyl inh: -8; ARNT-TACC3 inh: -1; F508del corr: -4; CAL PDZ FP-1: 0; miR-122 sensor: 1; CAL PDZ FP-2: 5

Source: PubChem BioAssay (Broad Institute)
